Results published in ChEMBL document CHEMBL1275595, “Antimicrobial activity of a halocidin-derived peptide resistant to attacks by proteases” (2010).
≈ marks a conversion by molar mass, not a printed value. Calls of active or inactive are those of the source. No cut-off for these calls is given here. Bridge positions count the residues as written; N and C are the ends. Peptide text beside a SMILES is read from it. I, II: the chains in the order shown.

Columns and labels:
[1] = test system: Listeria monocytogenes; test: Antimicrobial activity against Listeria monocytogenes KCTC 19111 after 18 hrs by broth dilution method; format: functional; conditions: KCTC 19111, 18 h
How it was run: (§1)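 Broth microdilution following CLSI recommendations. Bacteria were grown overnight to stationary phase in Mueller-Hinton broth, then diluted in fresh MHB to 2 × 10^5 CFU/ml. Peptide or antibiotic stocks of 640 μg/ml in 0.01% acetic acid were serially 2-fold diluted to 10 μg/ml, and each was added to the bacterial suspension at 11 μl per 100 μl. Plates were incubated 18 h at 37°C. MIC was taken as the lowest concentration giving no visible turbidity, in triplicate.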

[2] = test system: Staphylococcus aureus; test: Antimicrobial activity against methicillin-resistant Staphylococcus aureus CCARM 3696 by radial diffusion assay incubated with trypsin; format: functional, organism-based
[3] = test system: Salmonella enterica; test: Antimicrobial activity against Salmonella enterica KCTC 2930 after 18 hrs by broth dilution method; format: functional; conditions: KCTC 2930, 18 h; how it was run: as §1
[4] = test system: Enterococcus faecium; test: Antimicrobial activity against vancomycin-resistant Enterococcus faecium CCARM 5028 after 18 hrs by broth dilution method; format: functional; conditions: CCARM 5028, 18 h
How it was run: (§2)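 Broth dilution per CLSI. Bacteria were grown overnight to stationary phase in Mueller-Hinton broth and diluted in fresh MHB to 2 × 10^5 CFU/ml. Stocks at 640 μg/ml in 0.01% acetic acid were 2-fold serially diluted to 10 μg/ml, and 11 μl was added to 100 μl of bacteria. After 18 h at 37°C, MIC was the lowest concentration with no visible turbidity. Run in triplicate.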

[5] = test system: Staphylococcus aureus; test: Antimicrobial activity against methicillin-resistant Staphylococcus aureus CCARM 3696 by radial diffusion assay incubated with Pseudomonas aeruginosa Culture supernatant for 1 hr; format: functional, organism-based
[6] = test system: Citrobacter freundii; test: Antimicrobial activity against Citrobacter freundii KCTC 2359 after 18 hrs by broth dilution method; format: functional; conditions: KCTC 2359, 18 h; how it was run: as §1
[7] = test system: Staphylococcus aureus; test: Antimicrobial activity against methicillin-resistant Staphylococcus aureus CCARM 3696 by radial diffusion assay incubated with Staphylococcus aureus Culture supernatant for 1 hr; format: functional, organism-based
[8] = test system: Staphylococcus aureus; test: Antimicrobial activity against methicillin-resistant Staphylococcus aureus CCARM 3696 by radial diffusion assay incubated with chymotrypsin for 1 hr; format: functional, organism-based
[9] = test system: Bacillus subtilis; test: Antimicrobial activity against Bacillus subtilis KCTC 2213 after 18 hrs by broth dilution method; format: functional; conditions: KCTC 2213, 18 h; how it was run: as §1
[10] = test system: Staphylococcus aureus; test: Antimicrobial activity against methicillin-resistant Staphylococcus aureus CCARM 3696 by colony count assay incubated with trypsin for 1 hr; format: functional, organism-based
How it was run: (§3)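 Peptide (20 μg) was incubated at 37°C with 50 nM trypsin in 100 μl of 10 mM sodium phosphate, then heated 10 min at 80°C and cooled. MRSA (100 μl, 2 × 10^7 CFU/ml) was added for 5 min. Aliquots were plated on TSA (1.5% agarose, 3% TSB in NaP) and counted after overnight growth at 37°C. Read-out was CFU/ml; repeated three times on different days.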

[11] = test system: Escherichia coli; test: Antimicrobial activity against Escherichia coli KCTC 1039 after 18 hrs by broth dilution method; format: functional; conditions: KCTC 1039, 18 h; how it was run: as §1
[12] = test system: Staphylococcus aureus; test: Antimicrobial activity against methicillin-resistant Staphylococcus aureus CCARM 3696 by colony count assay incubated with trypsin for 10 mins; format: functional, organism-based; how it was run: as §3
[13] = test system: Pseudomonas aeruginosa; test: Antimicrobial activity against multidrug-resistant Pseudomonas aeruginosa CCARM 2161 after 18 hrs by broth dilution method; format: functional; conditions: CCARM 2161, 18 h; how it was run: as §2
[14] = test system: Klebsiella oxytoca; test: Antimicrobial activity against Klebsiella oxytoca KCTC 1686 after 18 hrs by broth dilution method; format: functional; conditions: KCTC 1686, 18 h; how it was run: as §1
[15] = test system: Staphylococcus aureus; test: Antimicrobial activity against methicillin-resistant Staphylococcus aureus CCARM 3696 after 18 hrs by broth dilution method; format: functional; conditions: CCARM 3696, 18 h; how it was run: as §2
[16] = test system: Staphylococcus aureus; test: Antimicrobial activity against methicillin-resistant Staphylococcus aureus CCARM 3696 by radial diffusion assay incubated with matrix metalloprotease 7 for 1 hr; format: functional, organism-based
[17] = test system: Micrococcus luteus; test: Antimicrobial activity against Micrococcus luteus KCTC 9341 after 18 hrs by broth dilution method; format: functional; conditions: KCTC 9341, 18 h; how it was run: as §1
[18] = test system: Staphylococcus aureus; test: Antimicrobial activity against methicillin-resistant Staphylococcus aureus CCARM 3696 by colony count assay incubated with trypsin for 20 mins; format: functional, organism-based; how it was run: as §3
[19] = test system: Staphylococcus aureus; test: Antimicrobial activity against methicillin-resistant Staphylococcus aureus CCARM 3696 by radial diffusion assay; format: functional, organism-based
How it was run: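 Radial diffusion. Washed mid-log MRSA (4 × 10^6 CFU) was mixed into 10 ml underlay of 1% agarose and 0.03% TSB in 9 mM NaP/1 mM sodium citrate, pH 7.4. Wells 3 mm wide received 5 μl of peptide at 200 μg/ml in 0.01% acetic acid. After 3 h at 37°C, a 1% agarose/6% TSB overlay was added and plates were incubated overnight. Clear zone diameter was read in units, 0.1 mm = 1 unit.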

[20] = test system: Staphylococcus aureus; test: Antimicrobial activity against methicillin-resistant Staphylococcus aureus CCARM 3696 by radial diffusion assay incubated with matrix metalloprotease 7 for 5 mins; format: functional, organism-based

Compound	MIC [1]	Activity [2]	MIC [3]	MIC [4]	Activity [5]	MIC [6]	Activity [7]	Activity [8]	MIC [9]	Activity [10]	MIC [11]	Activity [12]	MIC [13]	MIC [14]	MIC [15]	Activity [16]	MIC [17]	Activity [18]	Activity [19]	Activity [20]
CC(C)C[C@H](NC(=O)CNC(=O)[C@H](Cc1cnc[nH]1)NC(=O)[C@H](Cc1cnc[nH]1)NC(=O)[C@H](CC(C)C)NC(=O)[C@H](CC(C)C)NC(=O)[C@H](C)NC(=O)[C@H](CCCCN)NC(=O)[C@H](CCCCN)NC(=O)[C@H](Cc1c[nH]c2ccccc12)NC(=O)[C@@H](N)CCCCN)C(=O)N[C@@H](CC(N)=O)C(=O)N[C@@H](CSSC[C@H](NC(=O)[C@H](CC(N)=O)NC(=O)[C@H](CC(C)C)NC(=O)CNC(=O)[C@H](Cc1cnc[nH]1)NC(=O)[C@H](Cc1cnc[nH]1)NC(=O)[C@H](CC(C)C)NC(=O)[C@H](CC(C)C)NC(=O)[C@H](C)NC(=O)[C@H](CCCCN)NC(=O)[C@H](CCCCN)NC(=O)[C@H](Cc1c[nH]c2ccccc12)NC(=O)[C@@H](N)CCCCN)C(=O)N[C@@H](C)C(=O)N[C@@H](CCCCN)C(=O)NCC(=O)N[C@H](C(=O)N[C@@H](CC(C)C)C(=O)N[C@@H](C)C(=O)O)C(C)C)C(=O)N[C@@H](C)C(=O)N[C@@H](CCCCN)C(=O)NCC(=O)N[C@H](C(=O)N[C@@H](CC(C)C)C(=O)N[C@@H](C)C(N)=O)C(C)C (I: H-KWKKALLHHGLNCAKGVLA-NH2 / II: H-KWKKALLHHGLNCAKGVLA-OH; disulfide I:13-II:13)	2 µg/mL (≈ 0.479 µM)	inactive	2 µg/mL (≈ 0.479 µM)	2 µg/mL (≈ 0.479 µM)	inactive	4 µg/mL (≈ 0.959 µM)	inactive	Active	2 µg/mL (≈ 0.479 µM)	Active	2 µg/mL (≈ 0.479 µM)	inactive	4 µg/mL (≈ 0.959 µM)	2 µg/mL (≈ 0.479 µM)	4 µg/mL (≈ 0.959 µM)	Active	4 µg/mL (≈ 0.959 µM)	inactive	–	–
CC(C)C[C@H](NC(=O)CNC(=O)[C@H](Cc1cnc[nH]1)NC(=O)[C@H](Cc1cnc[nH]1)NC(=O)[C@H](CC(C)C)NC(=O)[C@H](CC(C)C)NC(=O)[C@H](C)NC(=O)[C@H](CCCCN)NC(=O)[C@H](CCCCN)NC(=O)[C@H](Cc1c[nH]c2ccccc12)NC(=O)[C@@H](N)CCCCN)C(=O)N[C@@H](CC(N)=O)C(=O)N[C@@H](CSSC[C@H](NC(=O)[C@H](CC(N)=O)NC(=O)[C@H](CC(C)C)NC(=O)CNC(=O)[C@H](Cc1cnc[nH]1)NC(=O)[C@H](Cc1cnc[nH]1)NC(=O)[C@H](CC(C)C)NC(=O)[C@H](CC(C)C)NC(=O)[C@H](C)NC(=O)[C@H](CCCCN)NC(=O)[C@@H](N)CCCCN)C(=O)N[C@@H](C)C(=O)N[C@@H](CCCCN)C(=O)NCC(=O)N[C@H](C(=O)N[C@@H](CC(C)C)C(=O)N[C@@H](C)C(N)=O)C(C)C)C(=O)N[C@@H](C)C(=O)N[C@@H](CCCCN)C(=O)NCC(=O)N[C@H](C(=O)N[C@@H](CC(C)C)C(=O)N[C@@H](C)C(N)=O)C(C)C (I: H-KWKKALLHHGLNCAKGVLA-NH2 / II: H-KKALLHHGLNCAKGVLA-NH2; disulfide I:13-II:11)	–	–	–	–	–	–	–	–	–	–	–	–	–	–	–	–	–	–	Active	–
CC[C@H](C)[C@H](NC(=O)[C@H](CCCCN)NC(=O)[C@H](CCC(=O)O)NC(=O)[C@H](CCCCN)NC(=O)[C@H](CO)NC(=O)[C@H](CCCCN)NC(=O)[C@H](CCCNC(=N)N)NC(=O)[C@H](Cc1ccccc1)NC(=O)[C@H](Cc1ccccc1)NC(=O)[C@H](CC(=O)O)NC(=O)CNC(=O)[C@H](CC(C)C)NC(=O)[C@@H](N)CC(C)C)C(=O)NCC(=O)N[C@@H](CCCCN)C(=O)N[C@@H](CCC(=O)O)C(=O)N[C@@H](Cc1ccccc1)C(=O)N[C@@H](CCCCN)C(=O)N[C@@H](CCCNC(=N)N)C(=O)N[C@H](C(=O)N[C@H](C(=O)N[C@@H](CCC(N)=O)C(=O)N[C@@H](CCCNC(=N)N)C(=O)N[C@H](C(=O)N[C@@H](CCCCN)C(=O)N[C@@H](CC(=O)O)C(=O)N[C@@H](Cc1ccccc1)C(=O)N[C@@H](CC(C)C)C(=O)N[C@@H](CCCNC(=N)N)C(=O)N[C@@H](CC(N)=O)C(=O)N[C@@H](CC(C)C)C(=O)N[C@H](C(=O)N1CCC[C@H]1C(=O)N[C@@H](CCCNC(=N)N)C(=O)N[C@H](C(=O)N[C@@H](CCC(=O)O)C(=O)N[C@@H](CO)C(=O)O)[C@@H](C)O)C(C)C)[C@@H](C)CC)C(C)C)[C@@H](C)CC [CATHELICIDIN]	32 µg/mL (≈ 7.12 µM)	–	> 64 µg/mL	32 µg/mL (≈ 7.12 µM)	inactive	64 µg/mL (≈ 14.2 µM)	inactive	–	8 µg/mL (≈ 1.78 µM)	Active	32 µg/mL (≈ 7.12 µM)	inactive	> 64 µg/mL	> 64 µg/mL	> 64 µg/mL	–	> 64 µg/mL	inactive	–	inactive
